ChEMBL document CHEMBL3526046, “The role of aldehyde oxidase and xanthine oxidase in the biotransformation of a novel negative allosteric modulator of metabotropic glutamate receptor subtype 5” (Drug Metab Dispos, 2012)

What was measured:
[1] = Volume of distribution at steady state in Sprague-Dawley rat at 1 mg/kg, iv administered as single dose; assay type: ADME, organism-based; parameters: dose 1 mg/kg, route intravenous; conditions: in vivo, read-out: Vdss
In short: (§1)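 Cannulated male Sprague-Dawley rats dosed at 1 mg/kg through a jugular catheter in 10% ethanol/70% PEG400/20% saline. Carotid blood drawn at 0.033 to 24 h into chilled EDTA tubes; plasma stored at -80°C. Parameters derived by noncompartmental analysis.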

[2] = Effective half life in Sprague-Dawley rat at 1 mg/kg, iv administered as single dose; assay type: ADME, organism-based; parameters: dose 1 mg/kg, route intravenous; conditions: in vivo; in short: as §1
[3] = tested on: Plasma; test: Retention time in Sprague-Dawley rat plasma treated with 56.6 mg/kg, ip VU0409106 single dose; assay type: ADME, organism-based; parameters: dose 56.6 mg/kg, route intraperitoneal; conditions: in vivo
In short: (§2)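 Male Sprague-Dawley rats given a single intraperitoneal dose of 56.6 mg/kg. Plasma extracted with 2 volumes acetonitrile and centrifuged; metabolites profiled by LC-MS/MS.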

[4] = tested on: Plasma; test: Drug metabolism in Sprague-Dawley rat plasma assessed as hydroxylated thiazole metabolite formation at 56.6 mg/kg, ip single dose by LC-MS/MS analysis; assay type: ADME, organism-based; parameters: dose 56.6 mg/kg, route intraperitoneal; conditions: in vivo; in short: as §2
[5] = tested on: Plasma; test: Drug metabolism in Sprague-Dawley rat plasma assessed as hydroxylated pyrimidine metabolite formation at 56.6 mg/kg, ip single dose by LC-MS/MS analysis; assay type: ADME, organism-based; parameters: dose 56.6 mg/kg, route intraperitoneal; conditions: in vivo; in short: as §2
[6] = Drug metabolism in Sprague-Dawley rat cryopreserved hepatocytes assessed as hydroxylated thiazole metabolite formation at 25 uM by LC-MS/MS analysis in presence of 1-ABT pan-450 inactivator; assay type: ADME, cell-based, Hepatocyte
In short: (§3)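 Pooled cryopreserved hepatocytes (2 × 10^6 cells/ml) in Krebs-Henseleit buffer, 25 µM substrate, 37°C for 4 h. Rat donors were 14 males, cynomolgus 4 males, human 20 mixed gender. Cells precipitated with 2 volumes MeCN, centrifuged at 4°C; supernatant dried under nitrogen, reconstituted in 15% aqueous MeCN for LC-MS.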

[7] = Drug metabolism in Sprague-Dawley rat cryopreserved hepatocytes assessed as hydroxylated pyrimidine metabolite formation at 25 uM by LC-MS/MS analysis in presence of 1-ABT pan-450 inactivator; assay type: ADME, cell-based, Hepatocyte; in short: as §3
[8] = Drug metabolism in human cryopreserved hepatocytes assessed as hydroxylated thiazole metabolite formation at 25 uM by LC-MS/MS analysis in presence of 1-ABT pan-450 inactivator; assay type: ADME, cell-based, Hepatocyte; in short: as §3
[9] = Drug metabolism in human cryopreserved hepatocytes assessed as hydroxylated pyrimidine metabolite formation at 25 uM by LC-MS/MS analysis in presence of 1-ABT pan-450 inactivator; assay type: ADME, cell-based, Hepatocyte; in short: as §3
[10] = Intrinsic clearance in Sprague-Dawley rat hepatic S9 fraction at 1 uM; assay type: ADME, tissue-based, Liver
In short: (§4)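 Substrate depletion at 1 µM in 0.1 M potassium phosphate pH 7.4, S9 2.5 mg/ml or cytosol 1 mg/ml, ± NADPH 1 mM, 37°C. Sampled at 0, 3, 7, 15, 25 and 45 min, quenched in cold MeCN with internal standard, analysed by LC-MS/MS in triplicate. CLint scaled using 120.7 mg S9 or 80.7 mg cytosol protein.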

[11] = Intrinsic clearance in Sprague-Dawley rat hepatic S9 fraction at 1 uM in presence of NADPH; assay type: ADME, tissue-based, Liver; in short: as §4
[12] = Intrinsic clearance in Sprague-Dawley rat hepatic cytosol at 1 uM; assay type: ADME, tissue-based, Liver; in short: as §4
[13] = Intrinsic clearance in Sprague-Dawley rat cryopreserved hepatocytes at 1 uM; assay type: ADME, cell-based, Hepatocyte
In short: (§5)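 Hepatocyte depletion assay at 2 × 10^6 cells/ml, 37°C, ambient oxygen. Aliquots taken at 0, 15, 30, 60 and 120 min, quenched in ice-cold MeCN containing internal standard, analysed by LC-MS/MS in triplicate. Intrinsic clearance estimated by the substrate depletion method.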

[14] = Plasma clearance in Sprague-Dawley rat at 1 mg/kg, iv administered as single dose; assay type: ADME, organism-based; parameters: dose 1 mg/kg, route intravenous; in short: as §1
[15] = Intrinsic clearance in cynomolgus monkey hepatic S9 fraction at 1 uM; assay type: ADME, tissue-based, Macaca fascicularis, Liver; in short: as §4
[16] = Intrinsic clearance in cynomolgus monkey hepatic S9 fraction at 1 uM in presence of NADPH; assay type: ADME, tissue-based, Macaca fascicularis, Liver; in short: as §4
[17] = Intrinsic clearance in cynomolgus monkey cryopreserved hepatocytes at 1 uM; assay type: ADME, cell-based, Macaca fascicularis, Hepatocyte; in short: as §5
[18] = Plasma clearance in cynomolgus monkey at 1 mg/kg, iv administered as single dose; assay type: ADME, organism-based, Macaca fascicularis; parameters: dose 1 mg/kg, route intravenous
In short: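 Male cynomolgus monkeys (n = 2, about 3 kg) given 1 mg/kg i.v. via the saphenous vein in 10% ethanol/60% PEG400/30% isotonic saline. Femoral blood sampled from 0.033 to 24 h into chilled EDTA tubes; plasma kept at -80°C.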

[19] = Intrinsic clearance in human hepatic S9 fraction at 1 uM in presence of NADPH; assay type: ADME, tissue-based, Liver; in short: as §4
[20] = Intrinsic clearance in human hepatic cytosol at 1 uM; assay type: ADME, tissue-based, Liver; in short: as §4
[21] = Intrinsic clearance in human cryopreserved hepatocytes at 1 uM; assay type: ADME, cell-based, Hepatocyte; in short: as §5
[22] = Drug metabolism in Sprague-Dawley rat hepatic S9 fraction assessed as 3-fluoro-N-(4-methylthiazol-2-yl)-5-(6-oxo-1,6-dihydropyrimidin-5-yloxy)benzamide at 25 uM by LC-MS/MS analysis; assay type: ADME, Liver; conditions: s9, 25 µM
[23] = Drug metabolism in cynomolgus monkey hepatic S9 fraction assessed as 3-fluoro-N-(4-methylthiazol-2-yl)-5-(6-oxo-1,6-dihydropyrimidin-5-yloxy)benzamide at 1 uM by LC-MS/MS analysis; assay type: ADME, Macaca fascicularis, Liver; conditions: s9, 1 µM
[24] = Drug metabolism in human hepatic S9 fraction assessed as 3-fluoro-N-(4-methylthiazol-2-yl)-5-(6-oxo-1,6-dihydropyrimidin-5-yloxy)benzamide at 1 uM by LC-MS/MS analysis; assay type: ADME, Liver; conditions: s9, 1 µM
[25] = Drug metabolism in human cryopreserved hepatocytes assessed as 3-fluoro-N-(4-methylthiazol-2-yl)-5-(6-oxo-1,6-dihydropyrimidin-5-yloxy)benzamide at 25 uM by LC-MS/MS analysis; assay type: ADME, cell-based, Hepatocyte; in short: as §3
[26] = Drug metabolism in Sprague-Dawley rat hepatic S9 fraction assessed as 3-(2,4-dioxo-1,2,3,4-tetrahydropyrimidin-5-yloxy)-5-fluoro-N-(thiazol-2-yl)benzamide at 25 uM by LC-MS/MS analysis; assay type: ADME, Liver; conditions: s9, 25 µM
[27] = Drug metabolism in cynomolgus monkey hepatic S9 fraction assessed as 3-(2,4-dioxo-1,2,3,4-tetrahydropyrimidin-5-yloxy)-5-fluoro-N-(thiazol-2-yl)benzamide at 1 uM by LC-MS/MS analysis; assay type: ADME, Macaca fascicularis, Liver; conditions: s9, 1 µM
[28] = Drug metabolism in human hepatic S9 fraction assessed as 3-(2,4-dioxo-1,2,3,4-tetrahydropyrimidin-5-yloxy)-5-fluoro-N-(thiazol-2-yl)benzamide at 1 uM by LC-MS/MS analysis; assay type: ADME, Liver; conditions: s9, 1 µM
[29] = Drug metabolism in human cryopreserved hepatocytes assessed as 3-(2,4-dioxo-1,2,3,4-tetrahydropyrimidin-5-yloxy)-5-fluoro-N-(thiazol-2-yl)benzamide at 25 uM by LC-MS/MS analysis; assay type: ADME, cell-based, Hepatocyte; in short: as §3
[30] = Inhibition of group 1 mGluR (unknown origin); parameters: species or system Homo sapiens
[31] = Inhibition of group 2 mGluR (unknown origin); parameters: species or system Homo sapiens
[32] = Inhibition of group 3 mGluR (unknown origin); parameters: species or system Homo sapiens
[33] = Drug level in Sprague-Dawley rat hepatic S9 fraction treated with 25 uM VU0409106 by LC-UV-MS analysis; assay type: ADME, tissue-based, Liver
In short: (§6)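 Hepatic S9 (5 mg/ml) in 0.1 M potassium phosphate pH 7.4 with 3 mM MgCl2 and 25 µM substrate, 37°C, 1 h under ambient oxygen; NADPH (2 mM) added in select runs. Reactions started by adding substrate. Protein precipitated with 2 volumes MeCN and the supernatant dried under nitrogen, reconstituted in 85:15 10 mM ammonium formate (pH 4.1)-MeCN, then analysed by LC-MS.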

[34] = Drug level in cynomolgus monkey hepatic S9 fraction treated with 25 uM VU0409106 by LC-UV-MS analysis; assay type: ADME, tissue-based, Macaca fascicularis, Liver; in short: as §6
[35] = Drug level in human hepatic S9 fraction treated with 25 uM VU0409106 by LC-UV-MS analysis; assay type: ADME, tissue-based, Liver; in short: as §6
[36] = tested on: Hepatocyte; test: Drug level in Sprague-Dawley rat cryopreserved hepatocytes treated with 25 uM VU0409106 by LC-UV-MS analysis; assay type: ADME, cell-based
[37] = Drug level in beagle dog hepatic S9 fraction treated with 25 uM VU0409106 by LC-MS/MS analysis; assay type: ADME, tissue-based, Canis lupus familiaris, Liver; in short: as §6
[38] = Drug level in Sprague-Dawley rat hepatic S9 fraction treated with 25 uM VU0409106 by LC-MS/MS analysis in presence of 100 uM hydralazine aldehyde oxidase inhibitor; assay type: ADME, tissue-based, Liver; in short: as §6
[39] = Drug level in Sprague-Dawley rat hepatic S9 fraction treated with 25 uM VU0409106 by LC-MS/MS analysis in presence of 100 uM allopurinol xanthine oxidase inhibitor; assay type: ADME, tissue-based, Liver; in short: as §6
[40] = Drug level in human hepatic S9 fraction treated with 25 uM VU0409106 by LC-MS/MS analysis in presence of 100 uM raloxifene aldehyde oxidase inhibitor; assay type: ADME, tissue-based, Liver; in short: as §6
[41] = Drug level in human hepatic S9 fraction treated with 25 uM VU0409106 by LC-MS/MS analysis in presence of 100 uM hydralazine aldehyde oxidase inhibitor; assay type: ADME, tissue-based, Liver; in short: as §6
[42] = tested on: Plasma; test: Drug level in Sprague-Dawley rat plasma treated with 56.6 mg/kg, ip VU0409106 single dose by LC-MS/MS analysis; assay type: ADME, organism-based; parameters: dose 56.6 mg/kg, route intraperitoneal; conditions: in vivo; in short: as §2

Structure (SMILES): Cc1csc(NC(=O)c2cc(F)cc(Oc3cncnc3)c2)n1
- Vd [1]: 0.81 L/kg
- half-life [2]: < 15 min
- Retention_time [3]: 14.5 min
- Drug metabolism [4]: metabolite_detected
- Drug metabolism [5]: metabolite_detected
- Drug metabolism [6]: metabolite_not_detected
- Drug metabolism [7]: metabolite_not_detected
- Drug metabolism [8]: metabolite_not_detected
- Drug metabolism [9]: metabolite_not_detected
- CLint at 1 µM [10]: 25 mL/min/kg
- CLint at 1 µM [11]: 54 mL/min/kg
- CLint at 1 µM [12]: 16 mL/min/kg
- CLint at 1 µM [13]: 96 mL/min/kg
- clearance [14]: 43 mL/min/kg
- CLint at 1 µM [15]: 34 mL/min/kg
- CLint at 1 µM [16]: 37 mL/min/kg
- CLint at 1 µM [17]: 194 mL/min/kg
- clearance [18]: 24 mL/min/kg
- CLint at 1 µM [19]: 15 mL/min/kg
- CLint at 1 µM [20]: 3.7 mL/min/kg
- CLint at 1 µM [21]: 6.9 mL/min/kg
- Drug metabolism [22]: metabolite_detected
- Drug metabolism [23]: metabolite_detected
- Drug metabolism [24]: metabolite_detected
- Drug metabolism [25]: metabolite_detected
- Drug metabolism [26]: metabolite_detected
- Drug metabolism [27]: metabolite_detected
- Drug metabolism [28]: metabolite_detected
- Drug metabolism [29]: metabolite_detected
- IC50 [30]: ≥ 10 µM
- IC50 [31]: ≥ 10 µM
- IC50 [32]: ≥ 10 µM

Structure (SMILES): Cc1csc(NC(=O)c2cc(F)cc(Oc3cnc[nH]c3=O)c2)n1
- Retention_time [3]: 12.55 min
- Drug metabolism [33]: metabolite_detected
- Drug metabolism [34]: metabolite_detected
- Drug metabolism [35]: metabolite_detected
- Drug metabolism [36]: metabolite_detected
- Drug metabolism [37]: metabolite_not_detected
- Drug metabolism [38]: metabolite_not_detected
- Drug metabolism [39]: metabolite_detected
- Drug metabolism [40]: metabolite_not_detected
- Drug metabolism [41]: metabolite_not_detected
- Drug metabolism [42]: metabolite_detected
